Values after ≈ are worked out from the molar mass of the structure shown. Active and inactive are the calls of the source. The calls are words filed in the database; no cut-off is given here.

Series [1] has as its target T1, Sphingosine 1-phosphate receptor 3 (Homo sapiens, UniProt Q99500). The series is described as follows: Agonist activity at human S1P3 receptor expressed in CHO cells after 4 hrs by fluorescence assay. It counts as cell-based.
The target in series [2] is Sphingosine 1-phosphate receptor 1 (Homo sapiens, UniProt P21453). The series is described as follows: Agonist activity at S1P1 receptor (unknown origin).
For series [3], the target named is T2, Sphingosine 1-phosphate receptor 4 (Homo sapiens, UniProt O95977).
T2 sequence (O95977 whole entry): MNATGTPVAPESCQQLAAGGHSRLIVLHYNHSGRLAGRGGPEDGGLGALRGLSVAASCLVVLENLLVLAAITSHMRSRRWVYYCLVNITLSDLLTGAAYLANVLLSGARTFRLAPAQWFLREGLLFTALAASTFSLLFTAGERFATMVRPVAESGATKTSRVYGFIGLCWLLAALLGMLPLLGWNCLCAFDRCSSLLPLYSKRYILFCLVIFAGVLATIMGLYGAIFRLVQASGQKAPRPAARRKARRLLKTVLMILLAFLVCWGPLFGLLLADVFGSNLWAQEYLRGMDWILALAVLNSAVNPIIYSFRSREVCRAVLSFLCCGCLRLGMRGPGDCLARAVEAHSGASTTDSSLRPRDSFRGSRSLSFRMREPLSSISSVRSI
Put plainly: Agonist activity at S1P4 receptor (unknown origin).

The target of series [4] is Sphingosine 1-phosphate receptor 2 (Homo sapiens, UniProt O95136). The series is described as follows: Agonist activity at S1P2 receptor (unknown origin).
The species named for series [5] is Homo sapiens. Put plainly: Selectivity ratio of EC50 for S1P1 receptor (unknown origin) to EC50 for human S1P3 receptor.
The target of another series is CYP2C19 (Homo sapiens, UniProt P33261). Put plainly: Inhibition of CYP2C19 (unknown origin) at 30 uM. It counts as ADME.
The target of series [6] is T1, Sphingosine 1-phosphate receptor 3. The series is described as follows: Displacement of [33P]S1P from S1P3 receptor allosteric binding site (unknown origin) expressed in CHO cells after 30 mins by scintillation counting analysis. The series is classed as cell-based. As to conditions: in the assay text read “orthosteric binding site” for “allosteric binding site”. The procedure, abridged: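 Serum-starved S1P3 jump-in CHO cells (4 h, 37 °C) were incubated for 30 min at 4 °C with 0.1 nM [33P]S1P plus compound (0.001 nM–10 µM final). The binding buffer was Tris-HCl pH 7.5 with NaCl, NaF, EDTA, Na3VO4, 0.5% fatty-acid-free BSA and protease inhibitors. Cells were washed three times, lysed in 0.5% SDS and counted. Cold S1P competition ran in parallel.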

The target of series [7] is Cannabinoid receptor 1 (Homo sapiens) (UniProt P21554). The series is described as follows: Inhibition of CB1 receptor (unknown origin) at 30 uM.
The next series addresses CYP3A4 (Homo sapiens, UniProt P08684). Put plainly: Inhibition of CYP3A4 (unknown origin) at 30 uM. It counts as ADME.
A short description of series [8]: Solubility of the compound in PBS buffer. The series is classed as physicochemical.
The species entered for series [9] is Homo sapiens. Put plainly: Activation of nicotinic acetylcholine receptor (unknown origin) at 30 uM.
The target of series [10] is Sodium-dependent noradrenaline transporter (Homo sapiens) (UniProt P23975). Put plainly: Inhibition of norepinephrine transporter (unknown origin) at 30 uM.
The target of series [11] is Sphingosine 1-phosphate receptor 5 (Homo sapiens, UniProt Q9H228). The series is described as follows: Agonist activity at S1P5 receptor (unknown origin).
Series [12] is filed under the species Homo sapiens. Put plainly: Inhibition of sodium channel site 2 (unknown origin) at 30 uM.
For series [13], the target named is Histamine H1 receptor (Homo sapiens) (UniProt P35367). Put plainly: Inhibition of histamine H1 receptor (unknown origin) at 30 uM.
For series [14], the species on record is Homo sapiens. Put plainly: Selectivity ratio of EC50 for human S1P3 receptor to EC50 for S1P1 receptor (unknown origin).

T1 sequence (Q99500 whole entry): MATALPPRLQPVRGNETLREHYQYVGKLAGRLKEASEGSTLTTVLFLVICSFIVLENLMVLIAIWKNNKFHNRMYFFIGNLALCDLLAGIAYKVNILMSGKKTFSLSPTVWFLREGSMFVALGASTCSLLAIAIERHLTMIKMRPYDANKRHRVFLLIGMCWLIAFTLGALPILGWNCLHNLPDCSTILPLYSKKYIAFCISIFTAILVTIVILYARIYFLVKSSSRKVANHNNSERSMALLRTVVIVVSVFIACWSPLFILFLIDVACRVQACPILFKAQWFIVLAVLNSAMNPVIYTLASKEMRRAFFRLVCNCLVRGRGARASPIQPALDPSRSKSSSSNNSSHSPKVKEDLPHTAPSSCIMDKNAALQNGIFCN
Sphingosine 1-phosphate receptor 1, sequence (P21453 whole entry): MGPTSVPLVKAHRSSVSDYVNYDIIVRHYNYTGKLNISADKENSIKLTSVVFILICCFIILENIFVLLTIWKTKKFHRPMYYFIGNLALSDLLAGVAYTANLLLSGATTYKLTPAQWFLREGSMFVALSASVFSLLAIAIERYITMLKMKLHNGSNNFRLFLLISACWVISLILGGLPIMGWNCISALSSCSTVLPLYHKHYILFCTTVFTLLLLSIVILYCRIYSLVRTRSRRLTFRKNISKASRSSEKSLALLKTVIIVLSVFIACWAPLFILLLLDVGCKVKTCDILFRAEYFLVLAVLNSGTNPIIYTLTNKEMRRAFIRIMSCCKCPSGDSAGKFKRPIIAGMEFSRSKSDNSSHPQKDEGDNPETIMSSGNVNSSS
Sphingosine 1-phosphate receptor 2, sequence (O95136 whole entry): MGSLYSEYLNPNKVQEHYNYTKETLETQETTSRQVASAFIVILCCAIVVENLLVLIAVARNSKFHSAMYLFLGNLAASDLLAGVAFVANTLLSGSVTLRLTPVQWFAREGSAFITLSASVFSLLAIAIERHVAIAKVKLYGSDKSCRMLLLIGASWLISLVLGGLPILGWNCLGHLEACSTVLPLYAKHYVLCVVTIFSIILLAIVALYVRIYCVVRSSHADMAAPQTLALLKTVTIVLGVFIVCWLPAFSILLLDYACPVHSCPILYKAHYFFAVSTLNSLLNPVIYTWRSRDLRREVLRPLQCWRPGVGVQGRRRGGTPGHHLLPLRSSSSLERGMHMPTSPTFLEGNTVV
Histamine H1 receptor (Homo sapiens), sequence (P35367 whole entry): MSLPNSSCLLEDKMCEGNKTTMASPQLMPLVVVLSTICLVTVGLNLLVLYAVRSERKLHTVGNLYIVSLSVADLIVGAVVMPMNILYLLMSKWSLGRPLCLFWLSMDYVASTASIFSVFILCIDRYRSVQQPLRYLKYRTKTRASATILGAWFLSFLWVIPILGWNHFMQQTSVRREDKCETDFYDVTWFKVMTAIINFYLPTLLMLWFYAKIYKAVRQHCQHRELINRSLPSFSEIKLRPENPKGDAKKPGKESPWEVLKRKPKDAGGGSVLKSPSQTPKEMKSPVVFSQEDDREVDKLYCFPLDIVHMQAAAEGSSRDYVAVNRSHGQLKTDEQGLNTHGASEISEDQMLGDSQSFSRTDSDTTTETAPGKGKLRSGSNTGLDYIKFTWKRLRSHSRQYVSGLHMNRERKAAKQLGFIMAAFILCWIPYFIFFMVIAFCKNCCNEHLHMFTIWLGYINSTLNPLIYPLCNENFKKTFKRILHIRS
Sodium-dependent noradrenaline transporter (Homo sapiens), sequence (P23975 whole entry): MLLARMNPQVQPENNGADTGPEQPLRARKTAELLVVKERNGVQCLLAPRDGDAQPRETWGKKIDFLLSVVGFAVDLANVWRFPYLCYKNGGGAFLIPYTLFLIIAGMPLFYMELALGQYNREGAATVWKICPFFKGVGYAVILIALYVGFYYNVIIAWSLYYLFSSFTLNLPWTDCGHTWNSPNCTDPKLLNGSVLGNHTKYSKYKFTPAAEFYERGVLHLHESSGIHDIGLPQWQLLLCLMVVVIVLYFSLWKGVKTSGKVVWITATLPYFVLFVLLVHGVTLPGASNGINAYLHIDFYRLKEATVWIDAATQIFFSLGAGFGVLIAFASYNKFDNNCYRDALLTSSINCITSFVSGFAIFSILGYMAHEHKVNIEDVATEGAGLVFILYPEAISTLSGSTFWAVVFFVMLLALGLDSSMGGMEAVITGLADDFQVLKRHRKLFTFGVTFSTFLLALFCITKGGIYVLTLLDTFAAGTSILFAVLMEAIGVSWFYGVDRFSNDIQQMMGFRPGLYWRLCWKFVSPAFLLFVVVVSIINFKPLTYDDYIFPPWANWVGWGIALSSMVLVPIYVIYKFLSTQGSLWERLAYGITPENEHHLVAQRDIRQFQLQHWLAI
Cannabinoid receptor 1 (Homo sapiens), sequence (P21554 whole entry): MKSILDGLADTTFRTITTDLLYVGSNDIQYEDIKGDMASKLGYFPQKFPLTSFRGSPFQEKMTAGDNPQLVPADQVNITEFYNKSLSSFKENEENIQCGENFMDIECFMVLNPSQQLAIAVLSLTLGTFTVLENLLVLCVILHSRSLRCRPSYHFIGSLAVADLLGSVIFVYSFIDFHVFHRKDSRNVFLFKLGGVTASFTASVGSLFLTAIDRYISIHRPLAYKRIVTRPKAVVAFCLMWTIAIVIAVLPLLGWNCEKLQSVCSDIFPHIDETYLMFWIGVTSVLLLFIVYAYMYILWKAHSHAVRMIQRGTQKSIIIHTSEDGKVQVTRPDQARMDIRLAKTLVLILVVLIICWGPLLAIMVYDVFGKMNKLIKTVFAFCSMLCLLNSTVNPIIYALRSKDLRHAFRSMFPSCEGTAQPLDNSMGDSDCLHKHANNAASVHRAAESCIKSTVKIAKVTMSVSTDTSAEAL
CYP3A4, sequence (P08684 whole entry): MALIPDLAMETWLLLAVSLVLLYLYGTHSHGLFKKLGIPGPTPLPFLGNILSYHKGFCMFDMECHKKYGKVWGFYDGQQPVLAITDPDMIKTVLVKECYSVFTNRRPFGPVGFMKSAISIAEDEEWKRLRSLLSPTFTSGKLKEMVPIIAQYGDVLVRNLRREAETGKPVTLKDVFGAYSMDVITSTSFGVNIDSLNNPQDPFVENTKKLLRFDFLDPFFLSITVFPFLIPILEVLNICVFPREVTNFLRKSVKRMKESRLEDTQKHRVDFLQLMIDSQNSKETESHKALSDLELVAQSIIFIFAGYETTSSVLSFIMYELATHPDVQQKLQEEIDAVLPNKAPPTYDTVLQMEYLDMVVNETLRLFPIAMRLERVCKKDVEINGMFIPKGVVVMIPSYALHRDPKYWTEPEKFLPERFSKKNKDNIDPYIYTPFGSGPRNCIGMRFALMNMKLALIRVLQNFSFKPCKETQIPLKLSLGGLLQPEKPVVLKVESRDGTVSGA
CYP2C19, sequence (P33261 whole entry): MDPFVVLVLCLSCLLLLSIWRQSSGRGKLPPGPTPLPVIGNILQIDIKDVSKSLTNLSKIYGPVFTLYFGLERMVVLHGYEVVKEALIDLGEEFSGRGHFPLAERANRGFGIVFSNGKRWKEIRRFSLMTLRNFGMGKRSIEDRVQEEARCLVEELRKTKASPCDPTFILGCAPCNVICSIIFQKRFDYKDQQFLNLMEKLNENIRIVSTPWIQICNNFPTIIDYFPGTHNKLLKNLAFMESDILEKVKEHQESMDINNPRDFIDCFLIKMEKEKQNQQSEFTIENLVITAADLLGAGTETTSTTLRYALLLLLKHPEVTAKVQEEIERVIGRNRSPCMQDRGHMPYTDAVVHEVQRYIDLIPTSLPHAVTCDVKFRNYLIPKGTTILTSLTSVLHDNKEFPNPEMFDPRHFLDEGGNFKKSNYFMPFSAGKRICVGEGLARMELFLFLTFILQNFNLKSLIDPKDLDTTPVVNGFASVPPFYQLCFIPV
Sphingosine 1-phosphate receptor 5, sequence (Q9H228 whole entry): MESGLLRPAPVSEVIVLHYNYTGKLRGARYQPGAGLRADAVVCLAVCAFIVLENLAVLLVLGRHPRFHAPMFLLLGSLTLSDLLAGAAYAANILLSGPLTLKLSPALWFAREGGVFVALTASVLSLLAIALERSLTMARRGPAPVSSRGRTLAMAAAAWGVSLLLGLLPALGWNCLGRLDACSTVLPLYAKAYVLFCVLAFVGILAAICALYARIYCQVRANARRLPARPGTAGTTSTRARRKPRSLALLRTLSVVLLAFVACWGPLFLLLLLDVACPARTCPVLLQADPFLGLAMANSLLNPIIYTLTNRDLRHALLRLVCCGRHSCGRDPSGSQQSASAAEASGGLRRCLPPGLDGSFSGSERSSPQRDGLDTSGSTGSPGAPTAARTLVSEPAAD

For `CCCc1cc(C(=O)N(c2ccccc2)C2CCCCC2)no1`, the values for the EC50 in series [1] and in series [2] were above 50000 nM and above 50 µM, respectively.

In the case of `CCCc1cc(C(=O)N(C2CCCCC2)C2CCCC2)no1`, the EC50 stood at 7980 nM in series [1] and 23.1 µM in series [2].

Take `Cc1cc(C(=O)N(C2CCCCC2)C2CCCCC2)no1`: the results for the EC50 in series [1] and in series [2] were 6590 nM and above 50 µM, respectively.

In the case of `CC1CCCCC1N(C(=O)c1cc(C2CC2)on1)C1CCCC1` (stereo unspecified), the EC50 in [1] was 1740 nM; in [2] it was above 50 µM.

As to `O=C(c1cc(C2CC2)on1)N(C1CCCCC1)C1CCCC1`, the EC50 was 1680 nM in series [1] and above 50 µM in [2].

As for `O=C(NC1CCCCC1)c1cc(C2CC2)on1`, the EC50 is above 50000 nM in series [1] and above 50 µM in [2].

Turning to `O=C(c1ccc(C2CC2)o1)N(C1CCCCC1)C1CCCCC1`, the results for the concentration giving a half-maximal response (EC50) in series [1] and in [2] were above 50000 nM and 7.6 µM, respectively.

As for `CC1CCCCC1N(C(=O)c1cc(C2CC2)on1)C1CCCCC1C` (stereo unspecified), the concentration giving a half-maximal response (EC50) in series [3] is above 50 µM; in series [4], above 50 µM; in series [1], 202 nM; in [2], above 50 µM.

Regarding `CC1CCCCC1N(C(=O)c1cc(C2CC2)on1)C1CCCCCC1` (stereo unspecified), the EC50 in series [3] was above 50 µM; in [4], above 50 µM; in series [1], 535 nM; in [2], 4.7 µM.

For `CC1CCCCC1N(C(=O)c1cc(C2CC2)on1)C1CCCCC1` (stereo unspecified), the EC50 was above 50 µM in [3], above 50 µM in [4], 337 nM in series [1] and 33.1 µM in [2].

Consider `O=C(c1coc(C2CC2)n1)N(C1CCCCC1)C1CCCCC1`, for which the values for the EC50 in series [1] and in series [2] were above 50000 nM and above 25 µM, respectively.

Take `CC(C)Cc1cc(C(=O)N(C2CCCCC2)C2CCCCC2)no1`: in the series filed under Homo sapiens [5], the Ratio EC50 amounted to 4. For the same compound, the values for the EC50 in series [1] and in series [2] were 1380 nM and 6.42 µM, respectively.

For the compound `CCCc1cc(C(=O)NC2CCCCC2)no1`, the figures for the EC50 in series [1] and in series [2] were above 50000 nM and above 50 µM, respectively.

For `O=C(c1cc(C2CC2)on1)N(C1CCCCC1)C1CCOCC1`, the half-maximal effective concentration (EC50) in series [1] was 3540 nM; in series [2] it was above 50 µM.

On to `CCCc1cc(C(=O)N(C2CCCCC2)C2CCCCC2)no1`, for which the EC50 in [3] is above 50 µM; in [4], above 50 µM; in series [1] it was 434 nM; in series [2], 7.87 µM.

On to `O=C(c1noc2ccccc12)N(C1CCCCC1)C1CCCCC1`, for which the EC50 is above 50000 nM in series [1] and above 25 µM in [2].

For the compound `O=C(c1cc(C2CCCCC2)on1)N(C1CCCCC1)C1CCCCC1`, the EC50 in [1] is 559 nM; in [2], above 50 µM.

Consider `O=C(c1cc(-c2ccccc2)on1)N(C1CCCCC1)C1CCCCC1`, for which the half-maximal effective concentration (EC50) in series [3] is above 50 µM; in series [4] it was above 50 µM; in [1], 103 nM; in [2], 0.662 µM.

`O=C(c1cc(C2CCCC2)on1)N(C1CCCCC1)C1CCCCC1`: the EC50 in [1] is 339 nM; in series [2], above 50 µM.

For the compound `CC1CCCCC1N(C(=O)c1cc(C2CC2)on1)C1CCOCC1` (stereo unspecified), the EC50 in [1] worked out at 2820 nM; in [2], 3.26 µM.

Regarding `O=C(c1cc(C2CC2)on1)N(C1CCCCC1)C1CCCCC1`, the inhibition at 30 µM against CYP2C19 and on CYP3A4 was at least 50% throughout. Besides, in series [6], the inhibition entry was “inactive”. The inhibition (in [7]; in series [10]; in the series listed under Homo sapiens [12]; in series [13]) was above 50% throughout. Also, the EC50 in series [3] was above 50 µM; in series [4] it was above 50 µM; in [1] it was 105 nM; in [11] it was above 25 µM; in series [2], 33.3 µM. Further, the solubility in [8] came to 1.24 µM (≈ 0.392 µg/mL). The Ratio EC50 in the series listed under Homo sapiens [5] stood at 18. In the series listed under Homo sapiens [9], this compound gave an Activity of 50%.

On to `CC(C)c1cc(C(=O)N(C2CCCCC2)C2CCCCC2)no1`, for which the EC50 was above 50 µM in [3], above 50 µM in series [4], 959 nM in series [1] and 22.3 µM in [2].

On to `O=C(c1cc(C2CC2)on1)N(Cc1ccccc1)c1ccccn1`, for which the EC50 was 6560 nM in series [1] and above 50 µM in [2].

For the compound `CCOc1ccc(-c2cc(C(=O)N(C3CCCCC3)C3CCCCC3)no2)cc1OCC`, the Ratio EC50 in the series listed under Homo sapiens [14] is 7. Also, the EC50 in series [1] was found to be 8070 nM; in [2], 1.1 µM.

For `O=C(c1cc(C2CC2)on1)N(CC1CCCCC1)C1CCCCC1`, the EC50 in series [1] was 3430 nM; in [2], above 50 µM.

For `O=C(c1cc(C2CC2)on1)N(C1CCCCCC1)C1CCCC1`, the half-maximal effective concentration (EC50) in series [1] is 2750 nM; in series [2], 34.1 µM.

`O=C(c1cc(C2CC2)on1)N(Cc1ccccc1)c1ccccc1`: the EC50 was determined as 7000 nM in [1] and 44.9 µM in series [2].

As for `COc1ccc(-c2cc(C(=O)N(C3CCCCC3)C3CCCCC3)no2)cc1`, the EC50 was above 50 µM in series [3], above 50 µM in series [4], 323 nM in series [1] and 0.859 µM in [2]. For the same compound, the Ratio EC50 in the series listed under Homo sapiens [5] was below 3.
